Measurements published in ChEMBL document CHEMBL3046382, “Synthesis and insecticidal activities and SAR studies of novel benzoheterocyclic diacylhydrazine derivatives” (2009).
≈ marks a conversion by molar mass, not a printed value.

Tests used:
Type in all cases: functional
[1] = system: Culicidae; assay: Toxicity against fourth-instar larvae of Culex pipiens pallens assessed as mortality at 0.5 mg/kg measured after 7 to 10 days
Procedure, shortened: (§1)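 For each concentration, 1 mL of dilution was added to 99 mL water and 20 fourth-instar larvae introduced. Percentage mortality assessed 7–10 days after treatment.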

[2] = system: Culicidae; assay: Toxicity against fourth-instar larvae of Culex pipiens pallens assessed as mortality at 1 mg/kg measured after 7 to 10 days; procedure, shortened: as §1
[3] = system: Ostrinia nubilalis; assay: Stomach toxicity in Ostrinia nubilalis (European corn borer) in compound treated corn leaves assessed as mortality measured after 4 days by leaf-dip method; details: for LC50: Ostrinia nubilalis, 96 h
Procedure, shortened: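 Corn leaf disks (about 5 cm) dipped 3–5 s in test solution, air-dried, and placed singly in 7 cm glass vessels. Each disk given 10 third-instar larvae. Acetone-treated leaves as control, four replicates. Percentage mortality at 4 days; LC50 and LC95 derived.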

[4] = system: Helicoverpa armigera; assay: Contact toxicity in Helicoverpa armigera assessed as mortality at 1000 mg/L by topical application measured after 4 days […]
Procedure, shortened: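 Third-instar larvae; compounds in acetone at 1000 mg L⁻¹, 0.5 μL applied to the thoracic tergite by microapplicator. Larvae then returned to standard rearing conditions. Percentage mortality scored 4 days after treatment.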

[5] = system: Helicoverpa armigera; assay: Stomach toxicity in Helicoverpa armigera in compound treated corn leaves assessed as mortality at 1000 mg/L measured after 4 days by leaf-dip method
Procedure, shortened: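 Corn leaves dipped in acetone solution at 1000 mg L⁻¹ and air-dried. Each treated disk placed singly in a 24-hole box and given 10 third-instar larvae. Percentage mortality scored after 4 days.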

[6] = system: Plutella xylostella; assay: Contact toxicity in fourth-instar Plutella xylostella (diamondback moth) larva assessed as mortality measured after 72 hr by insect-dip method
Procedure, shortened: (§2)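 Fourth-instar larvae immersed for 5 min in acetone solutions diluted with water, five concentrations. Larvae then held at 25 ± 1 °C under standard rearing. Usually 30 insects per dose, each treatment in triplicate, water-only control. Mortality read at 48 and 72 h and LC50 derived.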

[7] = system: Plutella xylostella; assay: Contact toxicity in fourth-instar Plutella xylostella (diamondback moth) larva assessed as mortality measured after 48 hr by insect-dip method; procedure, shortened: as §2
[8] = system: Spodoptera exigua; assay: Contact toxicity in fourth-instar Spodoptera exigua assessed as mortality by topical application measured after 48 hr; details: read-out: LD50 (the source's name)
Procedure, shortened: (§3)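 Topical application to fourth-instar larvae: 1.0 μL of acetone dilution at various concentrations placed on the thoracic tergite by automatic microapplicator. Larvae then returned to standard rearing. Acetone-only control, each treatment three times. Mortality calculated at 48 and 72 h and LC50 derived.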

[9] = system: Spodoptera exigua; assay: Contact toxicity in fourth-instar Spodoptera exigua assessed as mortality by topical application measured after 72 hr; details: read-out: LD50 (the source's name); procedure, shortened: as §3
[10] = system: Spodoptera exigua; assay: Stomach toxicity in Spodoptera exigua in compound treated cabbage leaves assessed as mortality measured after 3 days by leaf-dip method; details: 72 h
Procedure, shortened: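 Cabbage leaf disks (5 cm × 3 cm) dipped 3 s in test solution, air-dried, and placed singly in 80 cm³ boxes. Each disk given five third-instar larvae. Water- and acetone-treated leaves as controls, each treatment three times. Percentage mortality read at 3 days.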

[11] = system: Culicidae; assay: Toxicity against fourth-instar larvae of Culex pipiens pallens assessed as mortality at 2 mg/kg measured after 7 to 10 days; procedure, shortened: as §1
[12] = system: Mythimna separata; assay: Stomach toxicity in fourth-instar Mythimna separata (Oriental armyworm) larvae in compound treated corn leaves assessed as mortality at 2.5 mg/kg measured after 4 days; details: 96 h
[13] = system: Mythimna separata; assay: Stomach toxicity in fourth-instar Mythimna separata (Oriental armyworm) larvae in compound treated corn leaves assessed as mortality at 5 mg/kg measured after 4 days; details: 96 h
[14] = system: Mythimna separata; assay: Stomach toxicity in fourth-instar Mythimna separata (Oriental armyworm) larvae in compound treated corn leaves assessed as mortality at 10 mg/kg measured after 4 days; details: 96 h
[15] = system: Mythimna separata; assay: Stomach toxicity in fourth-instar Mythimna separata (Oriental armyworm) larvae in compound treated corn leaves assessed as mortality at 25 mg/kg measured after 4 days; details: 96 h
[16] = system: Mythimna separata; assay: Stomach toxicity in fourth-instar Mythimna separata (Oriental armyworm) larvae in compound treated corn leaves assessed as mortality at 50 mg/kg measured after 4 days; details: 96 h
[17] = system: Mythimna separata; assay: Stomach toxicity in fourth-instar Mythimna separata (Oriental armyworm) larvae in compound treated corn leaves assessed as mortality at 100 mg/kg measured after 4 days; details: 96 h
[18] = system: Mythimna separata; assay: Stomach toxicity in fourth-instar Mythimna separata(Oriental armyworm) larvae in compound treated corn leaves assessed as mortality at 200 mg/kg measured after 4 days; details: 96 h

Compound: Cc1cc(C)cc(C(=O)N(NC(=O)c2ccc3c(c2C)CC(C)O3)C(C)(C)C)c1 (stereo unspecified)
- mortality at 0.5 mg/kg [1]: 10%
- mortality at 1 mg/kg [2]: 10%
- LC95 [3]: 271.89 µg/mL (≈ 689 µM)
- LC50 [3]: 40.5 µg/mL (≈ 103 µM)
- Activity [4]: 50%
- Activity [5]: 70%
- LC50 [6]: 81.4 µg/mL (≈ 206 µM)
- LC50 [7]: 124 µg/mL (≈ 314 µM)
- LC50 [8]: 190 µg/mL (≈ 482 µM)
- LC50 [9]: 52.8 µg/mL (≈ 134 µM)
- LC50 [10]: 12.7 µg/mL (≈ 32.2 µM)
- mortality at 2 mg/kg [11]: 80%
- mortality at 2.5 mg/kg [12]: 20%
- mortality at 5 mg/kg [13]: 80%
- mortality at 10 mg/kg [14]: 95%
- mortality at 25 mg/kg [15]: 100%
- mortality at 50 mg/kg [16]: 100%
- mortality at 100 mg/kg [17]: 100%
- mortality at 200 mg/kg [18]: 100%

Compound: Cc1cc(C)cc(C(=O)N(NC(=O)c2ccc3c(c2C)CCCO3)C(C)(C)C)c1 [CHROMAFENOZIDE]
- mortality at 0.5 mg/kg [1]: 10%
- mortality at 1 mg/kg [2]: 80%
- LC95 [3]: 139.25 µg/mL (≈ 353 µM)
- LC50 [3]: 18.6 µg/mL (≈ 47.2 µM)
- Activity [4]: 60%
- Activity [5]: 65%
- LC50 [6]: 123 µg/mL (≈ 312 µM)
- LC50 [7]: 236 µg/mL (≈ 598 µM)
- LC50 [8]: 29.8 µg/mL (≈ 75.5 µM)
- LC50 [9]: 14.9 µg/mL (≈ 37.8 µM)
- LC50 [10]: 6.3 µg/mL (≈ 16 µM)
- mortality at 2 mg/kg [11]: 100%
- mortality at 2.5 mg/kg [12]: 80%
- mortality at 5 mg/kg [13]: 100%
- mortality at 10 mg/kg [14]: 100%
- mortality at 25 mg/kg [15]: 100%
- mortality at 50 mg/kg [16]: 100%
- mortality at 100 mg/kg [17]: 100%
- mortality at 200 mg/kg [18]: 100%

Compound: Cc1cc(C)cc(C(=O)N(NC(=O)c2ccc3c(c2C)OC(C)C3)C(C)(C)C)c1 (stereo unspecified) [FUXIAN]
- mortality at 0.5 mg/kg [1]: 50%
- mortality at 1 mg/kg [2]: 100%
- LC95 [3]: 147.78 µg/mL (≈ 375 µM)
- LC50 [3]: 25.6 µg/mL (≈ 64.8 µM)
- Activity [4]: 60%
- Activity [5]: 60%
- LC50 [6]: 304 µg/mL (≈ 772 µM)
- LC50 [7]: 372 µg/mL (≈ 943 µM)
- LC50 [8]: 59.6 µg/mL (≈ 151 µM)
- LC50 [9]: 12.6 µg/mL (≈ 31.9 µM)
- LC50 [10]: 5 µg/mL (≈ 12.7 µM)
- mortality at 2 mg/kg [11]: 100%
- mortality at 2.5 mg/kg [12]: 95%
- mortality at 5 mg/kg [13]: 100%
- mortality at 10 mg/kg [14]: 100%
- mortality at 25 mg/kg [15]: 100%
- mortality at 50 mg/kg [16]: 100%
- mortality at 100 mg/kg [17]: 100%
- mortality at 200 mg/kg [18]: 100%

Compound: Cc1cc(C)cc(C(=O)N(NC(=O)c2ccc3c(c2Cl)CCCO3)C(C)(C)C)c1 [N'-TERT-BUTYL-N'-(3,5-DIMETHYLBENZOYL)-N-5-CHLORO-6-CHROMANECARBOHYDRAZIDE]
- LC95 [3]: 405.65 µg/mL (≈ 978 µM)
- LC50 [3]: 55.6 µg/mL (≈ 134 µM)
- Activity [4]: 40%
- Activity [5]: 80%
- LC50 [6]: 70.8 µg/mL (≈ 171 µM)
- LC50 [7]: 113 µg/mL (≈ 273 µM)
- LC50 [8]: 17.3 µg/mL (≈ 41.7 µM)
- LC50 [9]: 11.7 µg/mL (≈ 28.2 µM)
- LC50 [10]: 5.5 µg/mL (≈ 13.3 µM)
